# Data as given in ChEMBL document CHEMBL3297682, “Synthesis and anticancer activity of γ-(triazolyl ethylidene)butenolides and polyfunctional pyrrolinones” (Eur J Med Chem, 2014).
# The source made the active and inactive calls. The calls are words filed in the database; no cut-off is given here.
# Tests used:
# MDA-MB-231 [1] = test: Induction of apoptosis in human MDA-MB-231 cells assessed as late apoptotic cells measured after 24 hrs by Annexin-V/PI staining based flow cytometry (reference value: 2.91%); assay type: functional
# MCF7 [2] = test: Induction of cell cycle arrest in human MCF7 cells assessed as accumulation at subG1 phase at IC50 concentration measured after 24 hrs by propidium iodide staining based flow cytometry; assay type: functional
# How it was run: (§1)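 1×10^6 cells seeded in six-well plates and treated 24 h. Floating and trypsinized adherent cells pooled and fixed in 70% ethanol. Cells washed in PBS, then stained 30 min at room temperature in the dark with 30 µg/mL propidium iodide in PBS containing RNase A. DNA content measured by flow cytometry.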
# MDA-MB-231 [3] = test: Induction of reactive oxygen species production in human MDA-MB-231 cells after 24 hrs by DCFH-DA dye based flow cytometry; assay type: functional, cell-based
# How it was run: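 MDA-MB-231 cells (1×10^6) seeded 24 h in six-well plates, then treated 24 h. Cells harvested, washed in PBS and fixed in absolute methanol. Cells resuspended in PBS with 15 µg/mL DCFH-DA for 30 min in the dark, then pelleted, taken up in PBS, and fluorescence read by flow cytometry.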
# MDA-MB-231 [4] = test: Induction of apoptosis in human MDA-MB-231 cells assessed as viable cells compound treated 1 hr post 10 mM ROS inhibitor NAC addition measured after 24 hrs by Annexin-V/PI staining based flow cytometry (reference value: 84.94%); assay type: functional
# PC-3 [5] = test: Induction of cell cycle arrest in human PC3 cells assessed as accumulation at subG1 phase at IC50 concentration measured after 24 hrs by propidium iodide staining based flow cytometry; assay type: functional; how it was run: as §1
# MDA-MB-231 [6] = test: Induction of apoptosis in human MDA-MB-231 cells assessed as necrotic cells measured compound treated 1 hr post 10 mM ROS inhibitor NAC addition measured after 24 hrs by Annexin-V/PI staining based flow cytometry (reference value: 0.84%); assay type: functional
# MDA-MB-231 [7] = test: Induction of apoptosis in human MDA-MB-231 cells assessed as early apoptotic cells measured after 24 hrs by Annexin-V/PI staining based flow cytometry (reference value: 11.31%); assay type: functional
# MDA-MB-231 [8] = test: Induction of apoptosis in human MDA-MB-231 cells assessed as viable cells measured after 24 hrs by Annexin-V/PI staining based flow cytometry (reference value: 84.94%); assay type: functional
# MDA-MB-231 [9] = test: Induction of cell cycle arrest in human MDA-MB-231 cells assessed as accumulation at subG1 phase at IC50 concentration measured after 24 hrs by propidium iodide staining based flow cytometry; assay type: functional; how it was run: as §1
# MDA-MB-231 [10] = test: Induction of apoptosis in human MDA-MB-231 cells assessed as late apoptotic cells at 22 uM measured after 24 hrs by Annexin-V/PI staining based flow cytometry (reference value: 6.11%); assay type: functional
# How it was run: (§2)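 MDA-MB-231 cells (1×10^6) seeded in six-well plates, grown overnight, then exposed 24 h to 11 or 22 µM. Cells trypsinized, washed in PBS, stained with Annexin-V-FITC and propidium iodide using a kit, and analysed by flow cytometry. Compared with untreated vehicle control.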
# MDA-MB-231 [11] = test: Induction of apoptosis in human MDA-MB-231 cells assessed as necrotic cells at 22 uM measured after 24 hrs by Annexin-V/PI staining based flow cytometry (reference value: 2.24%); assay type: functional; how it was run: as §2
# MDA-MB-231 [12] = test: Effect on phosphorylated p38 level in human MDA-MB-231 cells at 11 uM after 24 hrs by western blot analysis pretreated with ROS inhibitor NAC; assay type: functional, cell-based
# How it was run: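 MDA-MB-231 cells pretreated with NAC, then exposed to compound at 11 µM for 24 h. Lysates in RIPA quantified by Bradford. 40 µg protein resolved by SDS-PAGE and blotted to PVDF. Membranes blocked with 1% BSA, probed overnight at 4 °C for phospho-p38 and p38, then with HRP secondary.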
# MDA-MB-231 [13] = test: Induction of apoptosis in human MDA-MB-231 cells assessed as late apoptotic cells at 11 uM measured after 24 hrs by Annexin-V/PI staining based flow cytometry (reference value: 6.11%); assay type: functional; how it was run: as §2
# HEK293 = test: Cytotoxicity against human HEK293 cells after 24 hrs by MTT assay; assay type: cell-based; conditions: HEK293, 24 h
# How it was run: (§3)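 1×10^4 cells/well seeded in DMEM with 10% FBS and antibiotic-antimycotic, grown 24 h at 37 °C under 5% CO2. Compounds diluted in phenol red-free DMEM with 2% FBS and given for 24 h, with vehicle control. MTT (5 mg/mL, 20 µL) added for 3 h. Formazan dissolved in DMSO, absorbance read at 570 nm. IC50 is the concentration giving 50% growth inhibition.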
# MDA-MB-231 [14] = test: Induction of apoptosis in human MDA-MB-231 cells assessed as early apoptotic cells at 11 uM measured after 24 hrs by Annexin-V/PI staining based flow cytometry (reference value: 19.77%); assay type: functional; how it was run: as §2
# MDA-MB-231 [15] = test: Induction of apoptosis in human MDA-MB-231 cells assessed as early apoptotic cells at 22 uM measured after 24 hrs by Annexin-V/PI staining based flow cytometry (reference value: 19.77%); assay type: functional; how it was run: as §2
# PC-3 [16] = test: Antiproliferative activity against human PC3 cells after 24 hrs by MTT assay; assay type: functional, cell-based; conditions: PC-3, 24 h; how it was run: as §3
# MDA-MB-231 [17] = test: Induction of apoptosis in human MDA-MB-231 cells assessed as viable cells at 22 uM measured after 24 hrs by Annexin-V/PI staining based flow cytometry (reference value: 71.87%); assay type: functional; conditions: MDA-MB-231, 24 h, read-out: Activity; how it was run: as §2
# MDA-MB-231 [18] = test: Induction of apoptosis in human MDA-MB-231 cells assessed as early apoptotic cells compound treated 1 hr post 10 mM ROS inhibitor NAC addition measured after 24 hrs by Annexin-V/PI staining based flow cytometry (reference value: 11.31%); assay type: functional
# MDA-MB-231 [19] = test: Induction of apoptosis in human MDA-MB-231 cells assessed as viable cells at 11 uM measured after 24 hrs by Annexin-V/PI staining based flow cytometry (reference value: 71.87%); assay type: functional; conditions: MDA-MB-231, 24 h, read-out: Activity; how it was run: as §2
# MDA-MB-231 [20] = test: Induction of apoptosis in human MDA-MB-231 cells assessed as late apoptotic cells compound treated 1 hr post 10 mM ROS inhibitor NAC addition measured after 24 hrs by Annexin-V/PI staining based flow cytometry (reference value: 2.91%); assay type: functional
# MDA-MB-231 [21] = test: Induction of apoptosis in human MDA-MB-231 cells assessed as necrotic cells at 11 uM measured after 24 hrs by Annexin-V/PI staining based flow cytometry (reference value: 2.24%); assay type: functional; how it was run: as §2
# MDA-MB-231 [22] = test: Increase in phosphorylated p38 level in human MDA-MB-231 cells after 24 hrs by western blot analysis; assay type: functional, cell-based
# How it was run: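 MDA-MB-231 cells (1×10^6) seeded 24 h, then treated 24 h at 11 and 22 µM. Cells lysed in ice-cold RIPA and protein measured by Bradford. 40 µg protein run on SDS-PAGE and transferred to PVDF. Membranes blocked with 1% BSA, probed overnight at 4 °C for p-p38 and total p38, then with HRP secondary for 2 h.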
# HCT-116 [23] = test: Induction of cell cycle arrest in human HCT116 cells assessed as accumulation at subG1 phase at IC50 concentration measured after 24 hrs by propidium iodide staining based flow cytometry; assay type: functional; how it was run: as §1
# MDA-MB-231 [24] = test: Antiproliferative activity against human MDA-MB-231 cells after 24 hrs by MTT assay; assay type: functional, cell-based; conditions: MDA-MB-231, 24 h; how it was run: as §3
# MDA-MB-231 [25] = test: Induction of apoptosis in human MDA-MB-231 cells assessed as necrotic cells measured after 24 hrs by Annexin-V/PI staining based flow cytometry (reference value: 0.84%); assay type: functional
# HCT-116 [26] = test: Antiproliferative activity against human HCT116 cells after 24 hrs by MTT assay; assay type: functional, cell-based; conditions: HCT-116, 24 h; how it was run: as §3
# U-937 [27] = test: Antiproliferative activity against human U937 cells after 24 hrs by MTT assay; assay type: functional, cell-based; conditions: U-937, 24 h; how it was run: as §3
# MCF7 [28] = test: Antiproliferative activity against human MCF7 cells after 24 hrs by MTT assay; assay type: functional, cell-based; conditions: MCF7, 24 h; how it was run: as §3
# U-937 [29] = test: Induction of cell cycle arrest in human U937 cells assessed as accumulation at subG1 phase at IC50 concentration measured after 24 hrs by propidium iodide staining based flow cytometry; assay type: functional; how it was run: as §1
structure (smiles),measurement,setting,value
COC1=C(OC)C(O)(CCn2cc(-c3ccc(C(C)(C)C)cc3)nn2)NC1=O (stereo not given),Activity,MDA-MB-231 [1],10.98%
same,Activity,MCF7 [2],Active
same,Activity,MDA-MB-231 [3],Active
same,Activity,MDA-MB-231 [4],81.36%
same,Activity,PC-3 [5],Active
same,Activity,MDA-MB-231 [6],1.112%
same,Activity,MDA-MB-231 [7],32.05%
same,Activity,MDA-MB-231 [8],56.21%
same,Activity,MDA-MB-231 [9],Active
same,Activity,MDA-MB-231 [10],6.95%
same,Activity,MDA-MB-231 [11],2.35%
same,Activity,MDA-MB-231 [12],inactive
same,Activity,MDA-MB-231 [13],3.38%
same,IC50,HEK293,62 µM
same,Activity,MDA-MB-231 [14],27.35%
same,Activity,MDA-MB-231 [15],41.92%
same,IC50,PC-3 [16],30.4 µM
same,viability at 22 µM,MDA-MB-231 [17],48.8%
same,Activity,MDA-MB-231 [18],13.91%
same,viability at 11 µM,MDA-MB-231 [19],67.8%
same,Activity,MDA-MB-231 [20],3.61%
same,Activity,MDA-MB-231 [21],1.48%
same,Activity,MDA-MB-231 [22],Dose-dependent effect
same,Activity,HCT-116 [23],Active
same,IC50,MDA-MB-231 [24],11.3 µM
same,Activity,MDA-MB-231 [25],0.76%
same,IC50,HCT-116 [26],50.3 µM
same,IC50,U-937 [27],> 100 µM
same,IC50,MCF7 [28],> 100 µM
same,Activity,U-937 [29],Active
